Activity calls are given as the source filed them. No cut-off for these calls is given here.
How the values were obtained:
Type in all cases: cell-based
[1] = biological target: T1, von Hippel-Lindau disease tumor suppressor/Mitogen-activated protein kinase kinase kinase 11 (Homo sapiens, UniProt Q16584+P40337); test: PROTAC activity at VHL/MLK3 in human MDA-MB-468 cells assessed as protein degradation at 1 uM measured after 24 hrs by immunoblot analysis
In short: (§1)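 MCF-7 and MDA-MB-468 cells were treated for 24 h across 0.1–5 μM, with DMSO as control. MLK3 was immunoblotted and quantified as percent remaining versus concentration, from which DC50 and Dmax were derived.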

[2] = biological target: T1, von Hippel-Lindau disease tumor suppressor/Mitogen-activated protein kinase kinase kinase 11; test: PROTAC activity at VHL/MLK3 in human MCF7 cells assessed as protein degradation at 1 uM measured after 24 hrs by immunoblot analysis; in short: as §1
[3] = biological target: T1, von Hippel-Lindau disease tumor suppressor/Mitogen-activated protein kinase kinase kinase 11; test: PROTAC activity at VHL/DOX-inducible MLK3 (unknown origin) overexpressed in human HCC1806 cells assessed as protein degradation at 0.25 to 1 uM measured after 24 hrs by immunoblot analysis; conditions: dose 0.25-1 µM
[4] = biological target: Mitogen-activated protein kinase kinase kinase 11 (Homo sapiens) (UniProt Q16584); test: Induction of degradation of DOX-inducible MLK3 (unknown origin) overexpressed in human MCF7 cells at 0.5 to 1 uM measured after 24 hrs by immunoblot analysis; conditions: dose 0.5-1 µM
[5] = biological target: Mitogen-activated protein kinase kinase kinase 11 (Homo sapiens) (UniProt Q16584); test: Induction of degradation of DOX-inducible MLK3 (unknown origin) overexpressed in human MDA-MB-468 cells at 0.5 to 1 uM measured after 24 hrs by immunoblot analysis; conditions: dose 0.5-1 µM

T1 sequence (P40337 whole entry, looked up): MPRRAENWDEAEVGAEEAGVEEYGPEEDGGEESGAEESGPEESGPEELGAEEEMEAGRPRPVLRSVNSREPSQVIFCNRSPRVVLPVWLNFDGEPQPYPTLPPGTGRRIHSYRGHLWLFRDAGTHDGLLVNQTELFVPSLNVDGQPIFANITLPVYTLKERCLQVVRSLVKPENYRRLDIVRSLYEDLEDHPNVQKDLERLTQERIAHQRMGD
T1 sequence (Q16584 whole entry, looked up): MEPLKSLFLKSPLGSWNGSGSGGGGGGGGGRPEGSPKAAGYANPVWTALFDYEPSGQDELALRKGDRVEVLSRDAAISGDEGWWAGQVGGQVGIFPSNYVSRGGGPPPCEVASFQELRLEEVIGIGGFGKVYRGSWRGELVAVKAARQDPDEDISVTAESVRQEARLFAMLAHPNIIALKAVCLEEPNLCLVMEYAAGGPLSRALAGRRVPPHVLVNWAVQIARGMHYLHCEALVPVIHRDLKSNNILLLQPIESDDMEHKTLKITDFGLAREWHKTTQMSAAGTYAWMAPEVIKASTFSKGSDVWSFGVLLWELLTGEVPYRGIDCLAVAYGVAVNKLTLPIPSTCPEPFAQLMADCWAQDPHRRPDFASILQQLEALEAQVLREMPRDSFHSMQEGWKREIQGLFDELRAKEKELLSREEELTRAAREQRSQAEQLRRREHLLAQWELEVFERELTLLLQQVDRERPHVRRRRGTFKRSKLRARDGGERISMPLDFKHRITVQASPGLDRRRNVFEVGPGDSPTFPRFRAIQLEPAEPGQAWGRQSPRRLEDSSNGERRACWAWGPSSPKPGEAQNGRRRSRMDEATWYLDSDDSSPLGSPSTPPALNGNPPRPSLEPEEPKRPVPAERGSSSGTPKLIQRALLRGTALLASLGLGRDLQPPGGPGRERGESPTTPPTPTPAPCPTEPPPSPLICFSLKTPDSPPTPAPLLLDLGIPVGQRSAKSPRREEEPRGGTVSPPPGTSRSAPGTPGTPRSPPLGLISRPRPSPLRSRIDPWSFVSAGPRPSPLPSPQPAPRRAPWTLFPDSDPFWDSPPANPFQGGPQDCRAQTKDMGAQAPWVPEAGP
Sequence of Mitogen-activated protein kinase kinase kinase 11 (Homo sapiens) (Q16584 whole entry, looked up): as above

Activity [4]	Activity [5]	Structure (SMILES)	Activity [1]	Activity [2]	Activity [3]
		CCSCc1ccc2c(c1)c1c3c(c4c5cc(CSCC)ccc5n5c4c1n2[C@H]1C[C@](O)(C(=O)NCCOCCOCCOCC(=O)N[C@H](C(=O)N2C[C@@H](O)C[C@H]2C(=O)N[C@@H](C)c2ccc(-c4scnc4C)cc2)C(C)(C)C)[C@]5(C)O1)CNC3=O	inactive	inactive	inactive
inactive	inactive	CCSCc1ccc2c(c1)c1c3c(c4c5cc(CSCC)ccc5n5c4c1n2[C@H]1C[C@](O)(C(=O)OC)[C@]5(C)O1)CNC3=O			
